Laboratory results published in ChEMBL document CHEMBL1138691, “Substituted furo[3,2-b]pyridines: novel bioisosteres of 5-HT 1F receptor agonists” (Bioorg Med Chem Lett, 2004).
pEC50, pKi: −log10 of the molar value.

Legend:
[1] = target: T1, 5-hydroxytryptamine receptor 1F (Homo sapiens, UniProt P30939); assay: In vitro binding affinity for human 5-hydroxytryptamine 1F receptor
T1 sequence (P30939 whole entry): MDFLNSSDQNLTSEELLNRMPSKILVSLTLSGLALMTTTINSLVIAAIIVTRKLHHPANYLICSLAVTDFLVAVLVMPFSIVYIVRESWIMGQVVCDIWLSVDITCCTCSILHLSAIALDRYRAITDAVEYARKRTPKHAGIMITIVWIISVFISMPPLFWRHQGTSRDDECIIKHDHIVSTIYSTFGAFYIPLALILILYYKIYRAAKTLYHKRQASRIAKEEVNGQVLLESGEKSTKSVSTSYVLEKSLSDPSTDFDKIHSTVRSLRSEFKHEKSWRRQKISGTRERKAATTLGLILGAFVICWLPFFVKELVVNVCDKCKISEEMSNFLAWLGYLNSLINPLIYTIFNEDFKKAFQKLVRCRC
Summary of the method: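 Radioligand binding in cell lines expressing the human 5-HT receptor; Ki reported as mean of three or more experiments with SEM.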

[2] = Ratio of the Ki value for human 5-HT1A receptor versus human 5-HT1F receptor
Summary of the method: (§1)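 Selectivity ratio: Ki at human 5-HT1A, 5-HT1B or 5-HT1D receptor divided by Ki at human 5-HT1F receptor. Each Ki from radioligand binding in cell lines expressing the relevant human receptor, derived from two or more experiments.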

[3] = Ratio of the Ki value for human 5-HT1B receptor versus human 5-HT1F receptor; summary of the method: as §1
[4] = Ratio of the Ki value for human 5-HT1D receptor versus human 5-HT1F receptor; summary of the method: as §1
[5] = target: Serotonin (5-HT) receptor (Homo sapiens) (UniProt P30939+P41595+Q13639+P28222+P46098+P08908+P28221+P28223+P28335+P28566+P34969+P50406+P47898+A5X5Y0+O95264+Q70Z44+Q8WXA8); assay: Maximum stimulation of [35S]GTP-gamma-S, binding expressed relative to the maximal effect of 5-hydroxytryptamine; type: functional
Summary of the method: (§2)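 [35S]GTP-γ-S binding stimulated in mouse LM(tk-) cells expressing human 5-HT1F receptor; means of at least two separate experiments, each run in triplicate, with SEM.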

[6] = target: T1, 5-hydroxytryptamine receptor 1F; assay: Concentration required for stimulation of [35S]GTP-gamma-S, binding in mouse LM(tk-1) cells expressing the human 5-hydroxytryptamine 1F receptor; type: functional, cell-based; summary of the method: as §2

Row | SMILES | pKi [1] | Selectivity ratio [2] | Selectivity ratio [3] | Selectivity ratio [4] | Emax [5] [%] | pEC50 [6]
1 | CN1CCC(c2coc3ccc(NC(=O)c4ccc(F)cc4Cl)nc23)CC1 | 8.52 | 47 | 177 | 165 | 92 | 7.56
2 | CN1CCC(c2coc3ccc(NC(=O)c4ccc(F)cc4)nc23)CC1 | 8.51 | 134 | > 1000 | > 1000 | 88 | 7.18
3 | CN1CCC(c2coc3ccc(NC(=O)c4c(F)cc(F)cc4F)nc23)CC1 | 8.64 | 57 | 181 | 62 | 87 | 7.04
4 | Cc1oc2ccc(NC(=O)c3ccc(F)cc3)nc2c1CCN(C)C | 7.87 | 65 | 42 | 19 |  | 
5 | Cc1[nH]c2ccc(NC(=O)c3ccc(F)cc3)cc2c1CCN(C)C | 8.09 | 32 | 130 | 200 |  | 
6 | CN1CCC(c2c[nH]c3ccc(NC(=O)c4ccc(F)cc4)nc23)CC1 |  | 7.3 | 160 | 960 |  | 
7 | CN1CCC(c2coc3ccc(NC(=O)c4c(F)cccc4Cl)nc23)CC1 | 8.54 | 103 | 164 | 31 | 87 | 7.16
8 | CN1CCC(c2c[nH]c3ccc(NC(=O)c4ccc(F)cc4)cc23)CC1 | 8.80 | 7 | 85 | 86 |  | 
